According to ChEMBL document CHEMBL3351273, “NRPS substrate promiscuity leads to more potent antitubercular sansanmycin analogues” (2014):
≈ marks a conversion by molar mass, not a printed value.

Tests used:
Format in all cases: functional
[1] = test system: Mycobacterium tuberculosis; assay: Antibacterial activity against Mycobacterium tuberculosis H37Rv after 5 days by microplate Alamar Blue assay; settings: 120 h
How it was run: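 M. tuberculosis H37Rv grown in 7H9; final inoculum 2 × 10^6 cfu/mL. Samples from 20 mg/mL DMSO stocks, 2-fold diluted in 7H9 without Tween 80, tested in triplicate at 37 °C. From day 5, Alamar Blue plus 5% Tween 80 went to a control well; whole plate dosed once bacteria-only well turned pink. Read visually 24 h later; MIC = lowest concentration preventing colour change.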

Pseudomonas aeruginosa = assay: Antibacterial activity against Pseudomonas aeruginosa 11 after 24 hrs by microdilution test; settings: Pseudomonas aeruginosa, 11, 24 h
How it was run: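 CLSI broth microdilution; P. aeruginosa 11 grown in Mueller-Hinton broth, final inoculum 10^6 cells/mL. Samples from 20 mg/mL DMSO stocks, serially diluted, run in triplicate; sansanmycin A as positive control. Incubated 37 °C for 24 h, growth read by eye; MIC = lowest concentration completely inhibiting growth.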

[2] = test system: Mycobacterium tuberculosis; assay: Ratio of sansanmycin A MIC to compound MIC for Mycobacterium tuberculosis H37Rv after 5 days by microplate Alamar Blue assay

Row | Structure (SMILES) | MIC [1] [µg/mL] | MIC (Pseudomonas aeruginosa) [µg/mL] | Ratio [2]
1 | C[C@@H]([C@H](NC(=O)[C@H](CC[S+](C)[O-])NC(=O)N[C@@H](Cc1c[nH]c2ccccc12)C(=O)O)C(=O)N/C=C1/C[C@@H](O)[C@H](n2ccc(=O)[nH]c2=O)O1)N(C)C(=O)[C@@H](N)Cc1cccc(O)c1 (stereo partly drawn) | > 32 | 16 (≈ 18.2 µM) | –
2 | CSCC[C@H](NC(=O)N[C@@H](Cc1c[nH]c2ccccc12)C(=O)O)C(=O)N[C@H](C(=O)N/C=C1/C[C@@H](O)[C@H](n2ccc(=O)[nH]c2=O)O1)[C@H](C)N(C)C(=O)C1Cc2cccc(O)c2CN1 (stereo partly drawn) | > 32 | > 64 | –
3 | CSCC[C@H](NC(=O)N[C@@H](Cc1c[nH]c2ccccc12)C(=O)O)C(=O)N[C@H](C(=O)N/C=C1/C[C@@H](O)[C@H](n2ccc(=O)[nH]c2=O)O1)[C@H](C)N(C)C(=O)C1Cc2cc(O)ccc2CN1 (stereo partly drawn) | 8 (≈ 9.13 µM) | > 64 | –
4 | C[C@@H]([C@H](NC(=O)[C@H](Cc1ccccc1)NC(=O)N[C@@H](Cc1c[nH]c2ccccc12)C(=O)O)C(=O)N/C=C1/C[C@@H](O)[C@H](n2ccc(=O)[nH]c2=O)O1)N(C)C(=O)C1Cc2cccc(O)c2CN1 (stereo partly drawn) | 16 (≈ 17.9 µM) | 32 (≈ 35.9 µM) | –
5 | C[C@@H]([C@H](NC(=O)[C@H](Cc1ccccc1)NC(=O)N[C@@H](Cc1c[nH]c2ccccc12)C(=O)O)C(=O)N/C=C1/C[C@@H](O)[C@H](n2ccc(=O)[nH]c2=O)O1)N(C)C(=O)C1Cc2cc(O)ccc2CN1 (stereo partly drawn) | 2 (≈ 2.24 µM) | 8 (≈ 8.97 µM) | 8
6 | CSCC[C@H](NC(=O)N[C@@H](Cc1ccc(O)cc1)C(=O)O)C(=O)N[C@H](C(=O)N/C=C1/C[C@@H](O)[C@H](n2ccc(=O)[nH]c2=O)O1)[C@H](C)N(C)C(=O)C1Cc2cccc(O)c2CN1 (stereo partly drawn) | > 32 | > 64 | –
7 | CSCC[C@H](NC(=O)N[C@@H](Cc1ccc(O)cc1)C(=O)O)C(=O)N[C@H](C(=O)N/C=C1/C[C@@H](O)[C@H](n2ccc(=O)[nH]c2=O)O1)[C@H](C)N(C)C(=O)C1Cc2cc(O)ccc2CN1 (stereo partly drawn) | 16 (≈ 18.8 µM) | > 64 | –
8 | C[C@@H]([C@H](NC(=O)[C@H](Cc1ccccc1)NC(=O)N[C@@H](Cc1c[nH]c2ccccc12)C(=O)O)C(=O)N/C=C1/C[C@@H](O)[C@H](n2ccc(=O)[nH]c2=O)O1)N(C)C(=O)[C@@H](N)Cc1cccc(O)c1 | 8 (≈ 9.09 µM) | 32 (≈ 36.4 µM) | –
9 | CSCC[C@H](NC(=O)N[C@@H](Cc1ccc(O)cc1)C(=O)O)C(=O)N[C@H](C(=O)N/C=C1/C[C@@H](O)[C@H](n2ccc(=O)[nH]c2=O)O1)[C@H](C)N(C)C(=O)[C@@H](N)Cc1cccc(O)c1 | 8 (≈ 9.51 µM) | 8 (≈ 9.51 µM) | –
10 | NNC(=O)c1ccncc1 [ISONIAZID] | 0.05 (≈ 0.365 µM) | – | –
11 | CO[C@H]1/C=C/O[C@@]2(C)Oc3c(C)c(O)c4c(O)c(c(/C=N/N5CCN(C)CC5)c(O)c4c3C2=O)NC(=O)/C(C)=C\C=C\[C@H](C)[C@H](O)[C@@H](C)[C@@H](O)[C@@H](C)[C@H](OC(C)=O)[C@@H]1C [RIFAMPIN] | 0.12 (≈ 0.146 µM) | – | –
12 | CSCCC(NC(=O)NC(Cc1c[nH]c2ccccc12)C(=O)O)C(=O)NC(C(=O)N/C=C1\C[C@@H](O)[C@H](n2ccc(=O)[nH]c2=O)O1)C(C)N(C)C(=O)C(N)Cc1cccc(O)c1 (stereo partly drawn) [SANSANMYCIN A] | 16 (≈ 18.5 µM) | 4 (≈ 4.63 µM) | –
